# Published values collected from several papers.
# Each line is one published result; the experiments were not run side by side.
# Target: Tyrosine-protein kinase Fer (FER, Homo sapiens, UniProt P16591)
Compound,assay,setting,remaining binding [%]
C[C@@H]1CCN(c2nccc(-c3cnn4ncccc34)n2)C1,binding,1 µM,100
FC(F)(F)Oc1cccc(-c2cnc3ccc(-c4ccncc4)nn23)c1,"cell-free assay, competition with immobilised ligand",5 µM,90
CC(=O)c1c(NS(C)(=O)=O)c2cc(-c3ccc(Cl)cc3)c(-c3ccc(Cl)cc3Cl)nc2n(C)c1=O,"cell-free assay, competition with immobilised ligand",1 µM,100
CC1CCCN1c1nccc(-c2cnn3ncccc23)n1 (stereo not drawn),binding,1 µM,100
O=C(NC[C@@H]1[C@H]2CN(C(=O)OCc3cc(C(F)(F)F)cc(C(F)(F)F)c3)C[C@@H]12)c1ccc2[nH]nnc2c1,"cell-free assay, competition with immobilised ligand",1 µM,97
COc1cnc(Nc2cccc(S(N)(=O)=O)c2)nc1N1CCN(c2ccccc2)CC1,"binding, competition with immobilised ligand",1 µM,100
Cc1cnc(Nc2ccc(C(=O)N3CCC(N4CCCC4)CC3)cc2)nc1-c1cc2ccccc2s1,"binding, competition with immobilised ligand",1 µM,84
CCN1CCN(Cc2ccc(C(=O)Nc3ccc(C)c(Oc4ccc5c(c4)CC(=O)N5)c3)cc2C(F)(F)F)CC1,"binding, competition with immobilised ligand",1 µM,100
COc1ccc2cc(OCC3(C(=O)O)CN(C(=O)c4ccc(F)cc4)C3)ccc2c1,"cell-free assay, competition with immobilised ligand",1 µM,74
c1cncc(-c2cccc(Nc3nccc(NC4CCCCC4)n3)c2)c1,"binding, competition with immobilised ligand",10 µM,83
O=C(NCC1CCOCC1)c1n[nH]cc1NC(=O)c1c(F)cccc1F,"binding, competition with immobilised ligand",1 µM,100
CN(c1nccc(-c2cnn3ncccc23)n1)C1CC1,binding,1 µM,100
C[C@@H](c1ccc(-n2cnc3c(N)ncnc32)cc1)N1CCc2nn(C)c(Cc3ccccc3)c2C1=O,"binding, competition with immobilised ligand",0.1 µM,100
Cc1cnn2ncc(-c3ccnc(N(C)C)n3)c2c1,binding,1 µM,92
O=C(NCCCN1CCOCC1)c1ccc(Nc2ncc(Cl)c(-c3ccc(Cl)s3)n2)cc1,"binding, competition with immobilised ligand",1 µM,86
CS(=O)(=O)N1CCCC(NC(=O)[C@H](CCC2CCCCC2)NC(=O)c2ccc(CNC(=O)c3cnc4ccccn34)cc2)C1 (stereo partly drawn),"cell-free assay, competition with immobilised ligand",0.1 µM,99
O=C(c1ccc(Nc2ncc(Cl)c(-c3cc4ccccc4s3)n2)cc1)N1CCC(N2CCCC2)CC1,"binding, competition with immobilised ligand",1 µM,76
CN(C)c1ncc(F)c(-c2cnn3ncccc23)n1,binding,1 µM,82
CCC(=O)N[C@@H]1CC[C@H](C(=O)N(C)c2ccc(-c3nc4ccccc4o3)cc2)C1,"cell-free assay, competition with immobilised ligand",1 µM,99
COc1ccnn2ncc(-c3ccnc(N(C)C)n3)c12,binding,1 µM,100
Cc1c(C(=O)O)cc(-c2ccc(C3CCNCC3)cc2)c2ccc(-c3ccc(C(F)(F)F)cc3)cc12,"binding, competition with immobilised ligand",1 µM,100
